One block for each compound: values may come before it.
Experiments:
[1] = cited from earlier work
[2] = cited from earlier work; remark: listed apart in the source
[3] = Treatment-related laboratory abnormalities, phase I Study 1 and Study 2; type: in vivo, human; settings: treatment-related laboratory abnormality; pooled; N = 18
Procedure, shortened: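 Laboratory abnormalities were pooled across 18 Japanese patients with solid tumours from two studies. Patients took the oral test compound in the fed state: 5 mg BID continuous dosing, preceded by single doses in some patients (5 mg; or 5, 7 and 10 mg in Study 2). Dose could be raised to 7 then 10 mg BID, or cut to 3 or 2 mg BID for toxicity.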

[4] = tested on: advanced malignant solid tumors; assay: Preliminary antitumor activity; type: in vivo, human; settings: 11 of 17 evaluable patients who had a target lesion
[5] = Plasma pharmacokinetics of axitinib; type: in vivo, human
[6] = Treatment-related adverse events; type: in vivo, human
Procedure, shortened: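 Adverse events were graded by CTCAE version 3.0 throughout both studies in 18 Japanese patients on the oral test compound, taken in the fed state. Study 1 gave 5 mg BID continuously, six patients first receiving a single 5-mg dose. Study 2 gave single 5-, 7- and 10-mg doses, then 5 mg BID. Titration was to 7 then 10 mg BID; reduction was to 3 or 2 mg BID.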

[7] = tested on: thyroid gland; assay: Thyroid function tests; type: in vivo, human; settings: two studies, 18 patients
Procedure, shortened: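 Study 1 measured TSH weekly in cycle 1, then every 2 weeks. Study 2 determined anti-TPO and antithyroglobulin antibody titres at screening, and measured TSH, free T3, free T4 and thyroglobulin weekly in cycle 1, then every 2 weeks. Study 2 also measured total cholesterol and CPK, monitored thyroid tests at every visit, and gave thyroid hormone replacement according to TSH to keep patients euthyroid.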

[8] = cited from earlier work; remark: listed apart in the source
[9] = Study 2 (N = 6), four patients received thyroid hormone replacement therapy
[10] = treatment-related, pooled, N = 18

ALP increased, all grades [3]: 4 (22) n (%)
Blood glucose increased, all grades [3]: 5 (28) n (%)
Blood glucose increased, grade 3/4 [3]: 0 n (%)
Hematuria, all grades [3]: 7 (39) n (%)
Lipase increased, all grades [3]: 6 (33) n (%)
Lipase increased, grade 3/4 [3]: 0 n (%)
Lymphocyte count decreased, all grades [3]: 1 (6) n (%)
Lymphocyte count decreased, grade 3/4 [3]: 0 n (%)
Neutrophil count decreased, all grades [3]: 3 (17) n (%)
Neutrophil count decreased, grade 3/4 [3]: 1 (6) n (%)
Platelet count decreased, all grades [3]: 6 (33) n (%)
Platelet count decreased, grade 3/4 [3]: 0 n (%)
Proteinuria, all grades [3]: 9 (50) n (%)
TSH decreased, all grades [3]: 4 (22) n (%)
TSH increased, all grades [3]: 13 (72) n (%)
AUC ([5]; human, plasma, oral, 5 mg): 138 ng·h/mL
Tmax ([5]; human, plasma, oral, 5 mg): 4.04 h
half-life ([5]; human, plasma, oral, 10 mg): 288 to 354 min
Time after administration at which plasma concentration reached maximum (Cmax) ([5]; single dose 5, 7, 10 mg, Study 2): ~ 4 h
Dose linearity of plasma pharmacokinetics ([5]; single dosing of 5 mg, 7 mg and 10 mg): generally linear
Patients with elevation of TSH above the upper limit of normal range [7]: 89%
Compound: CNC(=O)c1ccccc1Sc1ccc2c(/C=C/c3ccccn3)n[nH]c2c1 [axitinib, Axitinib]
Plasma exposure, fed state versus shorter fasting durations ([1]; 2 h before and 2 h after dosing, and 1 h before and 1 h after dosing): no difference in exposure
Plasma exposure, fed state versus overnight fasting state ([1]; Western healthy volunteers): lower plasma exposure
Hemoglobin change in treated patients [2]: Elevation of hemoglobin
AST increased, all grades [3]: 4 (22) n (%)
Evaluable patients with a reduction in tumor size [4]: 65%
Grade 3/4 fatigue, patients ([6]; 18 patients): 28%
Grade 3/4 hypertension, patients ([6]; 18 patients): 33%
Grade 3/4 fatigue, patients ([6]; Study 1): 42%
Treatment-related fatigue, all grades ([6]; Study 1 (N = 12)): 10 (83) n (%)
Treatment-related fatigue, grade 3/4 ([6]; Study 1 (N = 12)): 5 (42) n (%)
Treatment-related fatigue, all grades [6, 9]: 5 (83) n (%)
Treatment-related fatigue, grade 3/4 [6, 9]: 0 n (%)
Anorexia, patients ([6]; treatment-related, 18 patients): 72%
Diarrhea, patients ([6]; treatment-related, 18 patients): 67%
Hand–foot syndrome, patients ([6]; treatment-related, 18 patients): 67%
Hypertension, patients ([6]; treatment-related, 18 patients): 61%
Fatigue, all grades ([6]; treatment-related, pooled Study 1 and Study 2, N = 18): 15 (83) n (%)
Anorexia, all grades [6, 10]: 13 (72) n (%)
Constipation, all grades [6, 10]: 7 (39) n (%)
Diarrhea, all grades [6, 10]: 12 (67) n (%)
Epistaxis, all grades [6, 10]: 5 (28) n (%)
Hand–foot syndrome, all grades [6, 10]: 12 (67) n (%)
Hand–foot syndrome, grade 3/4 [6, 10]: 1 (6) n (%)
Headache, all grades [6, 10]: 4 (22) n (%)
Hoarseness, all grades [6, 10]: 9 (50) n (%)
Hypertension, all grades [6, 10]: 11 (61) n (%)
Nausea, all grades [6, 10]: 4 (22) n (%)
Rash, all grades [6, 10]: 6 (33) n (%)
Stomatitis, all grades [6, 10]: 10 (56) n (%)
Fatigue (all grades), patients ([6]; treatment-related, two studies, 18 patients): 83%
Anemia ([6]; two phase I studies): not reported as an adverse event

Compound: CCN(CC)CCNC(=O)c1c(C)[nH]c(/C=C2\C(=O)Nc3ccc(F)cc32)c1C [sunitinib]
Hemoglobin change in treated patients [2]: Elevation of hemoglobin
Hypothyroidism and thyroid dysfunction, patients [8]: 36–85%

Compound: CNC(=O)c1cc(Oc2ccc(NC(=O)Nc3ccc(Cl)c(C(F)(F)F)c3)cc2)ccn1 [sorafenib]
Hemoglobin change in treated patients [2]: Elevation of hemoglobin
Hypothyroidism and thyroid dysfunction, patients [8]: ~ 20%

— publication PMC3348450 (Investigational New Drugs, 2011)
